Here are results for 1 compound from ChEMBL document CHEMBL4680166, “Dual-functional conjugates improving cancer immunochemotherapy by inhibiting tubulin polymerization and indoleamine-2,3-dioxygenase” (Eur J Med Chem, 2020).

For series [1], the system named is HeLa. Kind of series: Anticancer activity against human HeLa cells assessed as inhibition of cell proliferation measured after 72 hrs by MTT assay. It counts as functional, cell-based. In short, it runs like this:
(§1)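 Cells (A549, PC-3, HeLa, HUVEC) grown in DMEM with 10% FBS at 37 °C, 5% CO₂. Seeded at 5 × 10⁴ cells/well and allowed 24 h to attach, then exposed 72 h to a concentration series from DMSO stocks. MTT was added for 4 h and formazan dissolved in DMSO, read at 490 nm. Survival taken relative to untreated control. IC50 by Bliss method, three repeats.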
(In general: Formazan colour is commonly taken as a measure of viable cells.)

Series [2] relates to A549. Kind of series: Anticancer activity against human A549 cells assessed as inhibition of cell proliferation measured after 72 hrs by MTT assay. Format: functional, cell-based. The following applies: A549, 72 h. In a few lines: as §1
The test system of series [3] is PC-3. Kind of series: Anticancer activity against human PC3 cells assessed as inhibition of cell proliferation measured after 72 hrs by MTT assay. Format: functional, cell-based. The following applies: PC-3, 72 h. In short, it runs like this:
as §1

Series [4] relates to HeLa. Kind of series: Induction of apoptosis in human HeLa cells assessed as viable cells at 0.5 uM measured after 24 hrs by Annexin-V-FITC and PI staining based flow cytometry (reference value: 96.3%). Format: functional. Particulars: read-out: Activity. In a few lines: (§2)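 HeLa cells were treated 24 h, washed twice in PBS and resuspended in binding buffer. Stained with annexin V-FITC and PI for 30 min in the dark at room temperature, then analysed by flow cytometry.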
Background: In flow cytometry, cells or beads pass a laser one at a time.

Series [5] deals with HeLa. Kind of series: Induction of apoptosis in human HeLa cells assessed as early apoptotic cells at 0.5 uM measured after 24 hrs by Annexin-V-FITC and PI staining based flow cytometry (reference value: 2.58%). It counts as functional. In short, it runs like this: as §2
The test system of series [6] is HeLa. The series is described as follows: Induction of apoptosis in human HeLa cells assessed as cell membrane integrity loss, chromatin condensation and apoptotic body formation by measuring reduction in green fluorescence intensity at 0.5 uM measured after 24 hrs by AO/EB dual staining based fluorescence microscopy. Format: functional.
The subject of series [7] is HeLa. The series is described as follows: Induction of apoptosis in human HeLa cells assessed as mitochondrial membrane potential dissipation at 0.5 uM incubated for 24 hrs by JC-1 staining based flow cytometry (reference value: 6.6%). Format: functional.
In series [8] the test system is HeLa. The series is described as follows: Induction of apoptosis in human HeLa cells assessed as upregulation of Bax protein expression at 0.5 uM measured after 24 hrs by western blot analysis. It counts as functional, cell-based. In short, it runs like this: (§3)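 HeLa cells were treated 24 h at 37 °C and lysed in buffer containing PMSF. Protein quantified by BCA, equal amounts separated by SDS-PAGE and transferred to nitrocellulose. Blocked in 5% milk, primary antibodies overnight at 4 °C, peroxidase secondary 2 h at 25 °C. Detection by chemiluminescence, β-actin as loading control.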

For series [9], the system named is HeLa. The series is described as follows: Induction of apoptosis in human HeLa cells assessed as upregulation of caspase-3 protein expression at 0.5 uM measured after 24 hrs by western blot analysis. Format: functional, cell-based. In short, it runs like this: as §3
Background: A western blot detects proteins with antibodies after separation by electrophoresis.

Series [10] deals with HeLa. The series is described as follows: Induction of apoptosis in human HeLa cells assessed as upregulation of PARP protein expression at 0.5 uM measured after 24 hrs by western blot analysis. Format: functional, cell-based. In short, it runs like this:
as §3

In series [11] the test system is HeLa. Kind of series: Antitumor activity against human HeLa cells xenografted in BALB/c mouse assessed as inhibition of tumor volume at 15 mg/kg/day, iv administered for 21 days by caliper analysis. It counts as functional. Particulars: 504 h, time 21 day. In short, it runs like this: (§4)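 Male BALB/c nude mice, five weeks old, 18-22 g. Inoculated subcutaneously in the right armpit with 1 × 10⁷ HeLa cells/0.1 mL. At 120-150 mm³, randomized to four groups of five. Once-daily tail-vein injection for 21 days in Tween 80/physiological saline; controls received saline. Tumor volume measured every 2 days by caliper, V = AB²/2.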

Series [12] can be described thus: Toxicity in BALB/c nude mouse transfected with human HeLa cells assessed as liver damage at 15 mg/kg/day, iv for 21 days by H&E staining based immunohistochemistry. It counts as organism-based. Particulars: in vivo, 504 h, time 21 day. In a few lines: (§5)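 After 3 weeks of daily iv dosing of HeLa-xenografted nude mice, organs were taken from one mouse per group. Fixed in 4% paraformaldehyde, paraffin-embedded and sectioned. Stained with Harris hematoxylin and eosin-phloxine, then examined microscopically for histopathology.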

For series [13], the system named is HeLa. Kind of series: Induction of cell cycle arrest in human HeLa cells assessed as accumulation at G1 phase at 0.5 uM measured after 24 hrs by propidium iodide/RNAse staining based flow cytometry (reference value: 61.5%). Format: functional.
Series [14] deals with HeLa. The series is described as follows: Induction of cell cycle arrest in human HeLa cells assessed as accumulation at S phase at 0.5 uM measured after 24 hrs by propidium iodide/RNAse staining based flow cytometry (reference value: 27.8%). Format: functional.
Series [15] concerns HeLa. Kind of series: Induction of apoptosis in human HeLa cells assessed as late apoptotic cells at 0.5 uM measured after 24 hrs by Annexin-V-FITC and PI staining based flow cytometry (reference value: 0.199%). It counts as functional. In a few lines: as §2
Series [16] relates to HeLa. The series is described as follows: Induction of apoptosis in human HeLa cells assessed as cell membrane integrity loss, chromatin condensation and apoptotic body formation by measuring strengthened orange fluorescence intensity at 0.5 uM measured after 24 hrs by AO/EB dual staining based fluorescence microscopy. Format: functional.
Series [17] concerns HeLa. Kind of series: Induction of apoptosis in human HeLa cells assessed as mitochondrial membrane potential dissipation by measuring increase in green fluorescence intensity at 0.5 uM incubated for 24 hrs by JC-1 staining based fluorescence microscopic analysis. It counts as functional, cell-based.
Series [18] has as its system HeLa. The series is described as follows: Antitumor activity against human HeLa cells xenografted in iv dosed BALB/c mouse assessed as inhibition of tumor growth administered once daily for 21 days by caliper analysis. Particulars: dose 15-30 mg/kg/day, time 21.0 day. Format: functional, organism-based. In short, it runs like this: as §4
Series [19] can be described thus: Toxicity in BALB/c nude mouse transfected with human HeLa cells assessed as heart damage at 30 mg/kg/day, iv for 21 days by H&E staining based immunohistochemistry. Particulars: in vivo, 504 h, time 21 day. Format: organism-based. In short, it runs like this: (§6)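 HeLa xenografts were grown s.c. in male BALB/c nude mice, which received i.v. tail-vein doses once daily for 21 days in Tween 80/saline vehicle, with saline controls. After 3 weeks the mice were sacrificed. Organs from one mouse per group were fixed in 4% paraformaldehyde, paraffin-embedded and sectioned. Sections were dewaxed, stained with Harris hematoxylin and eosin-phloxine, and examined microscopically for histopathologic changes.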

A short description of series [20]: Toxicity in BALB/c nude mouse transfected with human HeLa cells assessed as lung damage at 30 mg/kg/day, iv for 21 days by H&E staining based immunohistochemistry. It counts as organism-based. Particulars: in vivo, 504 h, time 21 day. In short, it runs like this:
as §6

Series [21] in a line: Toxicity in BALB/c nude mouse transfected with human HeLa cells assessed as kidney damage at 15 mg/kg/day, iv for 21 days by H&E staining based immunohistochemistry. It counts as organism-based. The following applies: in vivo, 504 h, time 21 day. In a few lines: as §5
The nature of series [22]: Toxicity in BALB/c nude mouse transfected with human HeLa cells assessed as spleen damage at 15 mg/kg/day, iv for 21 days by H&E staining based immunohistochemistry. Format: organism-based. Particulars: in vivo, 504 h, time 21 day. In short, it runs like this: as §5

The source made the active and inactive calls. No cut-off for these calls is given here.

Usually IC50 stands for the concentration needed to halve the response being measured. As a reminder, the inhibition in vivo is the change of the read-out against control, counted positive when it falls.

On to `COc1ccc(/C=C\c2cc(OC)c(OC)c(OC)c2)cc1OC(=O)c1cccc(Cn2cc(CCOC(=O)[C@H](N)Cc3cn(C)c4ccccc34)nn2)c1`, for which the values for the IC50 in series [1], in [2] and in series [3] were 70 nM, 220 nM and 460 nM, respectively. In series [4], the viability at 0.5 µM was found to be 47.3%. Further, the Activity in series [5] is listed as 41.1%; in [7] it was 68.8%; in [12], “Non-Toxic”; in [13], 6.69%; in series [14] it was 17.05%; in series [15], 11%. Also, the Activity result in [18] was “Dose-dependent effect”; in [19], “Non-Toxic”; in [20], “Non-Toxic”; in series [21], “Non-Toxic”; in series [22], “Non-Toxic”. In addition, the result in series [6], in series [8], in series [9], in series [10], in series [16] and in series [17] was Active. In addition, the inhibition in vivo at 15 mg/kg/day in [11] is 50.7%.
